{"source": "ChEMBL document CHEMBL4699411", "about": "“A3- and A2B-nitrocorroles: synthesis and antiviral activity evaluation against human cytomegalovirus infection” (RSC Med Chem, 2020)", "key": {"[1]": {"assay": "Selectivity index, ratio of CC50 for human ARPE-19 cells assessed as reduction in nuclei count measured after […] 33342 staining based microscopic analysis to EC50 Human cytomegalovirus infected in ARPE-19 cells measured after 10 days by microscopic analysis", "assay_type": "toxicity, cell-based", "conditions": "read-out: Ratio CC50/EC50", "outline": "(§1)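 CC50 comes from Hoechst nuclei counts after compound treatment, normalized to DMSO. IC50 comes from hCMV ANCHOR infection at MOI 1 in MRC-5 (read 6 dpi) or MOI 10 in ARPE-19 (read 10 dpi). Infection rate is fluorescent cells over total cells, from at least 1000 cells per well, in triplicate wells. SI is CC50 divided by IC50.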"}, "[2]": {"assay": "Cytotoxicity against human ARPE-19 cells assessed as reduction in nuclei count measured after 10 days for Hoechst 33342 staining based microscopic analysis", "assay_type": "cell-based", "conditions": "time 10 day", "outline": "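ARPE-19 epithelial cells seeded at 8k/well in complete DMEM with 10% FBS and treated with increasing compound concentrations 24 h later. Incubated 10 days at 37 °C. Formalin-fixed, stained with Hoechst 33342 (1 μg mL–1), and nuclei counted by high-content imaging. Counts normalized to DMSO wells. CC50 is the concentration reducing nuclei count by 50%. Mean of two wells ± SD.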"}, "Human betaherpesvirus 5 [3]": {"test_system": "Human betaherpesvirus 5", "assay": "Antiviral activity against Human cytomegalovirus infected in ARPE-19 cells measured after 10 days by fluorescence based microscopic analysis", "assay_type": "functional, cell-based", "outline": "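Cells were ARPE-19 in phenol red-free DMEM with 10% FBS, seeded 8k/well. At 24 h they received a range of compound concentrations and hCMV ANCHOR at MOI 10, then were fixed 10 days post infection. Imaging scored infection rate (fluorescent/total cells) and ANCHOR spot intensity over ≥1000 cells/well, normalized to DMSO and used to derive IC50; mean of three wells ± SD.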"}, "Human betaherpesvirus 5 [4]": {"test_system": "Human betaherpesvirus 5", "assay": "Antiviral activity against Human cytomegalovirus infected in MRC5 cells measured after 6 days by fluorescence based microscopic analysis", "assay_type": "functional, cell-based", "outline": "(§2)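 MRC-5 primary fibroblasts in phenol red-free DMEM with 10% FBS were seeded 8k/well. At 24 h they were treated with compound, infected with hCMV ANCHOR at MOI 1, and fixed 6 days post infection. High-content imaging gave infection rate (fluorescent/total cells) and replication (integrated ANCHOR spot intensity) over ≥1000 cells/well, normalized to DMSO; mean of three wells ± SD.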"}, "[5]": {"assay": "Cytotoxicity against human MRC5 cells assessed as reduction in nuclei count measured after 6 days for Hoechst 33342 staining based microscopic analysis", "assay_type": "cell-based", "conditions": "time 6 day", "outline": "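MRC-5 fibroblasts seeded at 8k/well in complete DMEM with 10% FBS and treated 24 h later with increasing compound concentrations. Incubated 6 days at 37 °C, 5% CO2. Formalin-fixed, Hoechst 33342 (1 μg mL–1) stained, and nuclei counted by high-content imaging. Counts normalized to DMSO wells. CC50 is the concentration halving the nuclei count. Mean of two wells ± SD.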"}, "Human betaherpesvirus 5 [6]": {"test_system": "Human betaherpesvirus 5", "assay": "Antiviral activity against Human cytomegalovirus infected in MRC5 cells assessed as reduction in viral plaque at 2.5 uM measured after 6 days by microscopic analysis relative to control", "assay_type": "functional", "set-up": "scale not given: the % may be the effect or the level left", "conditions": "time 6 day", "outline": "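Compound-treated MRC-5 fibroblasts were infected with hCMV ANCHOR at MOI 1, fixed 6 days post infection and imaged by fluorescence microscopy. Fluorescent viral plaques and replication centres were compared against vehicle (DMSO)-treated wells.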"}, "[7]": {"assay": "Selectivity index, ratio of CC50 for human MRC5 cells assessed as reduction in nuclei count measured after 6 days for Hoechst 33342 staining based microscopic analysis to EC50 Human cytomegalovirus infected in MRC5 cells measured after 6 days by microscopic analysis", "assay_type": "toxicity, cell-based", "conditions": "time 6 day, read-out: Ratio CC50/EC50", "outline": "as §1"}, "Human betaherpesvirus 5 [8]": {"test_system": "Human betaherpesvirus 5", "assay": "Antiviral activity against Human cytomegalovirus harboring ANCHOR infected in MRC5 cells assessed as reduction in viral infection at measured after 6 days by microscopic analysis relative to control", "assay_type": "functional, cell-based", "conditions": "time 6.0 day", "outline": "as §2"}, "Human betaherpesvirus 5 [9]": {"test_system": "Human betaherpesvirus 5", "assay": "Antiviral activity against Human cytomegalovirus infected in MRC5 cells assessed as reduction in viral plaque at 1.25 uM measured after 6 days by microscopic analysis", "assay_type": "functional, cell-based", "conditions": "time 6.0 day", "outline": "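MRC-5 fibroblasts seeded at 8k cells/well and infected 24 h later with fluorescent hCMV ANCHOR strain at MOI 1, with compound added at increasing concentrations. Cultured 6 days, fixed with formalin, nuclei stained with Hoechst, and imaged by high-content microscopy. Fluorescent plaques and replication centres were scored against DMSO-treated cells.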"}, "Human betaherpesvirus 5 [10]": {"test_system": "Human betaherpesvirus 5", "assay": "Antiviral activity against Human cytomegalovirus harboring ANCHOR infected in ARPE-19 cells assessed as reduction in viral infection measured after 10 days by microscopic analysis relative to control", "conditions": "time 10.0 day"}, "[11]": {"conditions": "Human betaherpesvirus 5, ARPE-19, 240 h, read-out: IC50"}, "[12]": {"conditions": "Human betaherpesvirus 5, MRC5, 144 h, read-out: IC50"}}, "note": "Active and inactive are the calls of the source. The rule behind the calls is not given here.", "data": [{"smiles": "O=[N+]([O-])c1cc(F)cc(-c2c3nc(c4ccc([nH]4)c(-c4cc(F)cc([N+](=O)[O-])c4)c4ccc([nH]4)c(-c4cc(F)cc([N+](=O)[O-])c4)c4ccc2[nH]4)C=C3)c1", "values": [{"measurement": "selectivity ratio", "setting": "[1]", "value": "> 26"}, {"measurement": "CC50 at 240 h", "setting": "[2]", "value": "> 50", "unit": "µM"}, {"measurement": "IC50", "setting": "Human betaherpesvirus 5 [3]; [11]", "value": 1.9, "unit": "µM"}, {"measurement": "IC50", "setting": "Human betaherpesvirus 5 [4]; mrc5", "value": "Not Active"}, {"measurement": "CC50 at 144 h", "setting": "[5]", "value": "> 50", "unit": "µM"}]}, {"smiles": "O=[N+]([O-])c1cccc(-c2c3nc(c4ccc([nH]4)c(-c4cccc([N+](=O)[O-])c4F)c4ccc([nH]4)c(-c4cccc([N+](=O)[O-])c4F)c4ccc2[nH]4)C=C3)c1F", "values": [{"measurement": "selectivity ratio", "setting": "[1]", "value": "> 82"}, {"measurement": "Activity", "setting": "Human betaherpesvirus 5 [6]", "value": 100, "unit": "%"}, {"measurement": "CC50 at 240 h", "setting": "[2]", "value": "> 50", "unit": "µM"}, {"measurement": "IC50", "setting": "Human betaherpesvirus 5 [3]; [11]", "value": 0.6, "unit": "µM"}, {"measurement": "selectivity ratio at 144 h", "setting": "[7]", "value": "> 27"}, {"measurement": "Activity", "setting": "Human betaherpesvirus 5 [8]", "value": "Dose-dependent effect"}, {"measurement": "IC50", "setting": "Human betaherpesvirus 5 [4]; [12]", "value": 1.8, "unit": "µM"}, {"measurement": "CC50 at 144 h", "setting": "[5]", "value": "> 50", "unit": "µM"}, {"measurement": "Activity", "setting": "Human betaherpesvirus 5 [9]", "value": "Active"}, {"measurement": "Activity", "setting": "Human betaherpesvirus 5 [10]", "value": "Dose-dependent effect"}]}, {"smiles": "O=[N+]([O-])c1cc(F)ccc1-c1c2nc(c3ccc([nH]3)c(-c3ccc(F)cc3[N+](=O)[O-])c3ccc([nH]3)c(-c3ccc(F)cc3[N+](=O)[O-])c3ccc1[nH]3)C=C2", "values": [{"measurement": "selectivity ratio", "setting": "[1]", "value": "> 11"}, {"measurement": "CC50 at 240 h", "setting": "[2]", "value": "> 50", "unit": "µM"}, {"measurement": "IC50", "setting": "Human betaherpesvirus 5 [3]; [11]", "value": 4.3, "unit": "µM"}, {"measurement": "selectivity ratio at 144 h", "setting": "[7]", "value": "> 16"}, {"measurement": "Activity", "setting": "Human betaherpesvirus 5 [8]", "value": "Dose-dependent effect"}, {"measurement": "IC50", "setting": "Human betaherpesvirus 5 [4]; [12]", "value": 3, "unit": "µM"}, {"measurement": "CC50 at 144 h", "setting": "[5]", "value": "> 50", "unit": "µM"}, {"measurement": "Activity", "setting": "Human betaherpesvirus 5 [10]", "value": "Dose-dependent effect"}]}, {"smiles": "O=[N+]([O-])c1ccc(F)cc1-c1c2nc(c3ccc([nH]3)c(-c3cc(F)ccc3[N+](=O)[O-])c3ccc([nH]3)c(-c3cc(F)ccc3[N+](=O)[O-])c3ccc1[nH]3)C=C2", "values": [{"measurement": "selectivity ratio", "setting": "[1]", "value": "> 10"}, {"measurement": "CC50 at 240 h", "setting": "[2]", "value": "> 50", "unit": "µM"}, {"measurement": "IC50", "setting": "Human betaherpesvirus 5 [3]; [11]", "value": 5.2, "unit": "µM"}, {"measurement": "selectivity ratio at 144 h", "setting": "[7]", "value": "> 7"}, {"measurement": "IC50", "setting": "Human betaherpesvirus 5 [4]; [12]", "value": 7.1, "unit": "µM"}, {"measurement": "CC50 at 144 h", "setting": "[5]", "value": "> 50", "unit": "µM"}]}, {"smiles": "O=[N+]([O-])c1ccc(-c2c3nc(c4ccc([nH]4)c(-c4ccc([N+](=O)[O-])cc4F)c4ccc([nH]4)c(-c4ccc([N+](=O)[O-])cc4F)c4ccc2[nH]4)C=C3)c(F)c1", "values": [{"measurement": "selectivity ratio", "setting": "[1]", "value": 21.2}, {"measurement": "CC50 at 240 h", "setting": "[2]", "value": 5.3, "unit": "µM"}, {"measurement": "IC50", "setting": "Human betaherpesvirus 5 [3]; [11]", "value": 0.25, "unit": "µM"}, {"measurement": "selectivity ratio at 144 h", "setting": "[7]", "value": 4.5}, {"measurement": "IC50", "setting": "Human betaherpesvirus 5 [4]; [12]", "value": 0.7, "unit": "µM"}, {"measurement": "CC50 at 144 h", "setting": "[5]", "value": 3.4, "unit": "µM"}]}, {"smiles": "O=[N+]([O-])c1cc(C(F)(F)F)ccc1-c1c2nc(c3ccc([nH]3)c(-c3ccc(C(F)(F)F)cc3[N+](=O)[O-])c3ccc([nH]3)c(-c3ccc(C(F)(F)F)cc3[N+](=O)[O-])c3ccc1[nH]3)C=C2", "values": [{"measurement": "selectivity ratio", "setting": "[1]", "value": "> 10"}, {"measurement": "CC50 at 240 h", "setting": "[2]", "value": "> 50", "unit": "µM"}, {"measurement": "IC50", "setting": "Human betaherpesvirus 5 [3]; [11]", "value": 5, "unit": "µM"}, {"measurement": "selectivity ratio at 144 h", "setting": "[7]", "value": "> 17"}, {"measurement": "IC50", "setting": "Human betaherpesvirus 5 [4]; [12]", "value": 2.8, "unit": "µM"}, {"measurement": "CC50 at 144 h", "setting": "[5]", "value": "> 50", "unit": "µM"}]}, {"smiles": "CN(C)c1ccc(-c2c3nc(c4ccc([nH]4)c(-c4ccc(N(C)C)cc4[N+](=O)[O-])c4ccc([nH]4)c(-c4ccc(N(C)C)cc4[N+](=O)[O-])c4ccc2[nH]4)C=C3)c([N+](=O)[O-])c1", "values": [{"measurement": "CC50 at 240 h", "setting": "[2]", "value": "> 50", "unit": "µM"}, {"measurement": "IC50", "setting": "Human betaherpesvirus 5 [3]; arpe-19", "value": "Not Active"}, {"measurement": "IC50", "setting": "Human betaherpesvirus 5 [4]; mrc5", "value": "Not Active"}, {"measurement": "CC50 at 144 h", "setting": "[5]", "value": "> 50", "unit": "µM"}]}, {"smiles": "O=[N+]([O-])c1cc(-c2c3nc(c4ccc([nH]4)c(-c4cc([N+](=O)[O-])c(Br)cc4F)c4ccc([nH]4)c(-c4cc([N+](=O)[O-])c(Br)cc4F)c4ccc2[nH]4)C=C3)c(F)cc1Br", "values": [{"measurement": "CC50 at 240 h", "setting": "[2]", "value": "> 50", "unit": "µM"}, {"measurement": "IC50", "setting": "Human betaherpesvirus 5 [3]; arpe-19", "value": "Not Active"}, {"measurement": "IC50", "setting": "Human betaherpesvirus 5 [4]; mrc5", "value": "Not Active"}, {"measurement": "CC50 at 144 h", "setting": "[5]", "value": "> 50", "unit": "µM"}]}]}
